Published values pooled from the literature.
Lines come from different studies, so protocols differ.
Target: Serine/threonine-protein kinase ICK (CILK1, Homo sapiens, UniProt Q9UPZ9)
Residues used in one study (Q9UPZ9 1-632): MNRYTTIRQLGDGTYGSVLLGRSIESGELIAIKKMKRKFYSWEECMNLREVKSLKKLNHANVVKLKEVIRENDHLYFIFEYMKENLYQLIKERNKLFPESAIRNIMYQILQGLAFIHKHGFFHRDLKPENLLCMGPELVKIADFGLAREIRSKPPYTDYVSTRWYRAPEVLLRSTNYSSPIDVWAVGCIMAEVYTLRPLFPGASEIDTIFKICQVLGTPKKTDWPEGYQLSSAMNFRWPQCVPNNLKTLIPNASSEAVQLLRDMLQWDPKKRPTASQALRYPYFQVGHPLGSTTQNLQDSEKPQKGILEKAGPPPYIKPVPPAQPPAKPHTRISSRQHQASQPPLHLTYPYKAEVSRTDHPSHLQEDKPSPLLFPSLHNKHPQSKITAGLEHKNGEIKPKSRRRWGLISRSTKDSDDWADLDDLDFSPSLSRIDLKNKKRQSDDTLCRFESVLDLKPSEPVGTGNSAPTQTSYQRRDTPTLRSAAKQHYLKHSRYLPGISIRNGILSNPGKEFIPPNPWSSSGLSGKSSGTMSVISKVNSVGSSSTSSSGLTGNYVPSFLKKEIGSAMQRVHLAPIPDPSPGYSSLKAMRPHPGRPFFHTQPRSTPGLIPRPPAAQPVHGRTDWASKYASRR

`O=C(Nc1cccnn1)N1CC(C/C=C/c2cncc(Oc3ccc(C(F)(F)F)cn3)n2)C1` has a remaining binding of 80% (cell-free assay; competition with immobilised ligand; 1 µM).
With `c1cnn2ncc(-c3ccnc(N4CCC45COC5)n3)c2c1` the remaining binding was 69% (binding; 1 µM).
`CN(C)C(=O)Cn1cc(-c2nc([C@@](C)(c3ccc(-c4cnc(N)nc4)cc3)C3CC3)no2)cn1` gave a remaining binding of 100% (binding; competition with immobilised ligand; 1 µM).
For `Cc1cnc(Nc2ccc(C(=O)N3CCC(N4CCCC4)CC3)cc2)nc1-c1cc2ccccc2s1`, the remaining binding was 64% (binding; competition with immobilised ligand; 1 µM).
For `FC(F)(F)Oc1cccc(-c2cnc3ccc(-c4ccncc4)nn23)c1`, the remaining binding was 4.5% (cell-free assay; competition with immobilised ligand; 5 µM).
The remaining binding of `CCN1CCN(Cc2ccc(C(=O)Nc3ccc(C)c(Oc4ccc5c(c4)CC(=O)N5)c3)cc2C(F)(F)F)CC1` is reported as 100% (binding; competition with immobilised ligand; 1 µM).
`C[C@@H]1CCN(c2nccc(-c3cnn4ncccc34)n2)C1` gave a remaining binding of 58% (binding; 1 µM).
The remaining binding of `C[C@@H](c1ccc(-n2cnc3c(N)ncnc32)cc1)N1CCc2nn(C)c(Cc3ccccc3)c2C1=O` is reported as 48% (binding; competition with immobilised ligand; 0.1 µM).
The remaining binding of `COc1ncc2cc3ccccc3nc2c1C#N` is reported as 90% (binding; competition with immobilised ligand; 5 µM).
With `O=C(NCCCN1CCOCC1)c1ccc(Nc2nccc(-c3cc4ccccc4s3)n2)cc1` the remaining binding was 64% (binding; competition with immobilised ligand; 1 µM).
`C[C@@]1(Cc2ccc(C#N)cc2)C(=O)N(c2cc(Cl)cc(Cl)c2)c2ncc(C(=O)NC3(c4nc(C5CCC5)no4)CC3)n21` gave a remaining binding of 100% (cell-free assay; competition with immobilised ligand; 1 µM).
`O=C(c1ccc(Nc2ncc(Cl)c(-c3ccc(Cl)s3)n2)cc1)N1CCC(N2CCCC2)CC1` has a remaining binding of 32% (binding; competition with immobilised ligand; 1 µM).
With `Nc1cnc(N2CCc3cc(S(=O)(=O)Nc4c(F)cc(Cl)cc4F)cc(N4CCCC4=O)c32)nc1` the remaining binding was 80% (cell-free assay; competition with immobilised ligand; 1 µM).
`Cc1cnn2ncc(-c3ccnc(N(C)C)n3)c2c1` gave a remaining binding of 82% (binding; 1 µM).
`CS(=O)(=O)NCC[C@H](NC(=O)c1cncc2c1cnn2-c1ccc(F)cc1)c1ccnc(S(C)(=O)=O)c1` has a remaining binding of 100% (binding; competition with immobilised ligand; 1 µM).
`COc1ccnn2ncc(-c3ccnc(N(C)C)n3)c12` gave a remaining binding of 74% (binding; 1 µM).
With `COc1cccc(CNC(=O)c2nc3scc(COCc4ccc(C(=O)O)cc4)c3c(=O)[nH]2)c1` the remaining binding was 66.1% (cell-free assay; competition with immobilised ligand; 1 µM).
`CN(C)c1nccc(-c2cnc3ncccn23)n1` has a remaining binding of 81% (binding; 1 µM).
With `COc1cnc(Nc2cccc(S(N)(=O)=O)c2)nc1N1CCN(c2ccccc2)C(=O)C1` the remaining binding was 75% (binding; competition with immobilised ligand; 1 µM).
`CN(c1nccc(-c2cnn3ncccc23)n1)C1CC1` gave a remaining binding of 100% (binding; 1 µM).
For `O=C(NCC1CCOCC1)c1n[nH]cc1NC(=O)c1c(F)cccc1F`, the remaining binding was 5.7% (binding; competition with immobilised ligand; 1 µM).
